Experimental data gathered from unrelated publications.
Lines come from different studies, so protocols differ.
Cell line: MDA-MB-231
Observed: cell growth or viability

SMILES	test	setting	IC50
Nc1cc(Br)c(Br)cc1N	–	72 h	60 µM
N.N.[Cl][Pt][Cl]	–	24 h	68.4 µM
C/C1=C/C(=O)O[C@@H]2C[C@@H](CC[C@H](C)/C=C\C=C\CC1)O[C@@](OC(=O)c1ccccc1)([C@@H]1CSC(=O)N1)C2	MTT	72 h	5.05 µM
N.N.[Cl][Pt][Cl]	SRB	–	12.2 µM
CCCc1cc(=O)n2nc(NCc3c(F)cc(Cl)cc3F)c(C#N)c2[nH]1	ATP luminescence	72 h	> 50 µM
C/C1=C/C(=O)O[C@@H]2C[C@@H](CC[C@H](C)/C=C\C=C\CC1)O[C@@](O)([C@@H]1CSC(=O)N1CO)C2	MTT	72 h	2.99 µM
CC1=CC(=O)c2c(O)cccc2C1=O	MTT	24 h	4.4 µM
O=C(O)CCCc1ccc(N(CCCl)CCCl)cc1	CCK-8	48 h	> 50 µM
Nc1cc(Cl)c(Cl)cc1N	–	72 h	150 µM
O=C1[O][Pt]2([NH][C@@H]3CCCC[C@H]3[NH]2)[O]C1=O	MTT	96 h	2.6 µM
Cc1coc2c1c(=O)oc1c3ccccc3ccc21	SRB	72 h	10.3 µg/mL
COC1(C2CSC(=O)N2)CC2CC(CCC(C)C=CC=CCCC(C)=CC(=O)O2)O1 (stereo not shown)	MTT	72 h	23.4 µM
COc1c(O)cc2oc3cc(O)c(CC=C(C)C)c(O)c3c(=O)c2c1CC=C(C)C	–	48 h	20.7 µM
